In publication PMC6379907 (Advanced biosystems, 2018):
Read-outs that look alike come from different tables or passages of the source.

Tests used:
S. aureus USA300 [1] = system: S. aureus USA300
S. aureus USA300 [2] = test: Membrane permeation, propidium iodide probe; assay type: cell-based, Staphylococcus aureus; settings: peptides at 3.1 μM; antibiotics at their MIC values
Outline: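 Serially diluted test compound was combined with propidium iodide (20 μM) and bacteria in TSB at final OD600 ~0.1. Incubated at 37°C with shaking at 100 rpm. Fluorescence (ex 584 nm, em 620 nm) was read every 5 min for 2 h. Each condition was run in duplicate.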

fungal protease K = settings: cited from earlier work
chymotrypsin = settings: cited from earlier work
[3] = S. aureus USA300, MIC values used in Figure 9B

Compound: CCCCCCCCCC(=O)N[C@@H](Cc1c[nH]c2ccccc12)C(=O)N[C@H](CC(N)=O)C(=O)N[C@@H](CC(=O)O)C(=O)N[C@@H]1C(=O)NCC(=O)N[C@@H](CCCN)C(=O)N[C@@H](CC(=O)O)C(=O)N[C@H](C)C(=O)N[C@@H](CC(=O)O)C(=O)NCC(=O)N[C@H](CO)C(=O)N[C@@H]([C@H](C)CC(=O)O)C(=O)N[C@@H](CC(=O)c2ccccc2N)C(=O)O[C@@H]1C [daptomycin]
- MIC of antibiotics (S. aureus USA300 [1]; USA300, 20 h): 0.78 µM

Compound: CN[C@H](CC(C)C)C(=O)N[C@H]1C(=O)N[C@@H](CC(N)=O)C(=O)N[C@H]2C(=O)N[C@H]3C(=O)N[C@H](C(=O)N[C@H](C(=O)O)c4cc(O)cc(O)c4-c4cc3ccc4O)[C@H](O)c3ccc(c(Cl)c3)Oc3cc2cc(c3O[C@@H]2O[C@H](CO)[C@@H](O)[C@H](O)[C@H]2O[C@H]2C[C@](C)(N)[C@H](O)[C@H](C)O2)Oc2ccc(cc2Cl)[C@H]1O [vancomycin]
- MIC of antibiotics (S. aureus USA300 [1]; [3]): 0.78 µM
- membrane permeation of S. aureus USA300 (PI fluorescence) (S. aureus USA300 [2]): no membrane permeation

Compound: CO[C@H]1/C=C/O[C@@]2(C)Oc3c(C)c(O)c4c(O)c(cc(O)c4c3C2=O)NC(=O)/C(C)=C\C=C\[C@H](C)[C@H](O)[C@@H](C)[C@@H](O)[C@@H](C)[C@H](OC(C)=O)[C@@H]1C [rifamycin]
- MIC of antibiotics (S. aureus USA300 [1]; [3]): 0.2 µM
- membrane permeation of S. aureus USA300 (PI fluorescence) (S. aureus USA300 [2]): no membrane permeation

Compound: GF-17: synthetic peptide of LL-37 residues 17–32 plus an extra N-terminal glycine (FKRIVQRIKDFLRNLV; extra N-terminal glycine)
- resistance to fungal protease K (fungal protease K): but not GF-17, is resistant
- resistance to chymotrypsin (chymotrypsin): but not GF-17, is resistant
